The text below walks through data of ChEMBL document CHEMBL1141421, “Chemical transformation and biological activities of ambrein, a major product of ambergris from Physeter macrocephalus (sperm whale)” (J Nat Prod, 2007).

≈ marks a conversion by molar mass, not a printed value.

Data set [1] in a line: Cytotoxicity against human WiDr cells by MTT assay. The following applies: read-out: ED50 (the source's name). Type of data set: cell-based. In outline: (§1)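 MTT read-out on human tumour cells: Hepa59T/VGH liver carcinoma, WiDr colon adenocarcinoma, A-549 lung carcinoma and MCF-7 breast adenocarcinoma. ED50 taken as the sample concentration giving 50% lower absorbance than untreated cells.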

Data set [2] is described as follows: Cytotoxicity against human MCF7 cells by MTT assay. Type of data set: cell-based. The conditions noted are these: read-out: ED50 (the source's name). In outline: as §1
The nature of data set [3]: Cytotoxicity against human A549 cells by MTT assay. Type of data set: cell-based. The conditions noted are these: read-out: ED50 (the source's name). In outline:
as §1
(Tetrazolium dyes change colour on reduction, which living cells bring about.)

A short description of data set [4]: Antiinflammatory activity assessed as inhibition of fMLP-induced elastase release in human neutrophils at 10 ug/mL relative to control. It counts as functional, cell-based, Neutrophil. In outline:
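Neutrophils (6 × 10⁵/mL) supplemented with MeO-Suc-Ala-Ala-Pro-Val-p-nitroanilide (100 µM) elastase substrate, equilibrated 2 min at 37 °C, then exposed to test sample for 5 min. Stimulation with FMLP (100 nM)/cytochalasin B (0.5 µg/mL); elastase release followed continuously as absorbance change at 405 nm. DMSO-treated cells served as the 100% reference.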

Data set [5] is described as follows: Cytotoxicity against human hepa59T/VGH cells by MTT assay. It counts as cell-based, Hepa 59T/VGH. The conditions noted are these: read-out: ED50 (the source's name). A digest of the protocol: as §1

On to `C=C1CCCC(C)(C)[C@@H]1C[C@@H](O)/C(C)=C/CC[C@@H]1[C@@]2(C)CCCC(C)(C)[C@@H]2CC[C@@]1(C)O`, for which the CC50 in data set [1], in data set [2], in data set [3] and in data set [5] was > 10 µg/mL in each case. Further, the “Elastase release (% of DMSO control)” value in data set [4] is recorded as 79.3%.
On to `C=C1CCCC(C)(C)[C@@H]1CC/C(=C\CC[C@@H]1[C@@]2(C)CCCC(C)(C)[C@@H]2CC[C@@]1(C)O)CO`, for which the CC50 in data set [1], in data set [2], in data set [3] and in data set [5] was > 10 µg/mL in each case. In data set [4], the “Elastase release (% of DMSO control)” value was determined as 74.4%.
`C=C1CCCC(C)(C)[C@@H]1C/C=C(\C)[C@H]1CC[C@@H]2[C@@]3(C)CCCC(C)(C)[C@@H]3CC[C@@]2(C)O1`: the CC50 in data set [1], in data set [2], in data set [3] and in data set [5] was > 10 µg/mL throughout. The “Elastase release (% of DMSO control)” value in data set [4] was determined as 92.2%.
Take `C=C1CCCC(C)(C)[C@@H]1C[C@@H]1O[C@]2(C)CC[C@H]3C(C)(C)CCC[C@]3(C)[C@H]2CC/C=C\1C`: the CC50 in data set [1], in data set [2], in data set [3] and in data set [5] was > 10 µg/mL throughout. The “Elastase release (% of DMSO control)” value in data set [4] turned out to be 82%.
Regarding `C=C1CCCC(C)(C)[C@@H]1CCC(C)=O`, the CC50 in data set [1], in data set [2], in data set [3] and in data set [5] was > 10 µg/mL in each case.
On to `C=C1CCCC(C)(C)[C@@H]1C[C@H](OC(=O)c1ccccc1)/C(C)=C/CC[C@@H]1[C@@]2(C)CCCC(C)(C)[C@@H]2CC[C@@]1(C)O`, for which the CC50 in data set [1], in data set [2], in data set [3] and in data set [5] was > 10 µg/mL throughout. Besides, the “Elastase release (% of DMSO control)” value in data set [4] turned out to be 115.5%.
On to `C=C1CCCC(C)(C)[C@@H]1C[C@H](O)/C(C)=C/CC[C@@H]1[C@@]2(C)CCCC(C)(C)[C@@H]2CC[C@@]1(C)O`, for which the CC50 in data set [1] amounted to 7.8 µg/mL (≈ 17.5 µM); in data set [2] it was 4 µg/mL (≈ 8.99 µM); in data set [3] it was 6.4 µg/mL (≈ 14.4 µM); in data set [5], 5.7 µg/mL (≈ 12.8 µM). In addition, the “Elastase release (% of DMSO control)” value in data set [4] stood at 132.7%.
For `C=C1CCCC(C)(C)[C@@H]1CC/C(=C/CC[C@@H]1[C@@]2(C)CCCC(C)(C)[C@@H]2CC[C@@]1(C)O)COC(=O)c1ccccc1`, in that order: > 10 µg/mL, > 10 µg/mL, > 10 µg/mL, > 10 µg/mL and 75.6%.
`C=C1CCCC(C)(C)[C@@H]1CC[C@](C)(O)[C@@H]1CCC2[C@@](C)(CC[C@H]3C(C)(C)CCC[C@]23C)O1` (some centres undefined): the CC50 in data set [1], in data set [2], in data set [3] and in data set [5] was > 10 µg/mL each time. In addition, the “Elastase release (% of DMSO control)” value in data set [4] was found to be 81.3%.
Regarding `C=C1CCCC(C)(C)[C@@H]1CC(=O)/C(C)=C/CC[C@@H]1[C@@]2(C)CCCC(C)(C)[C@@H]2CC[C@@]1(C)O`, the CC50 in data set [1] was 10 µg/mL (≈ 22.6 µM); in data set [2], 8.5 µg/mL (≈ 19.2 µM); in data set [3], 5.3 µg/mL (≈ 12 µM); in data set [5] it was 6.8 µg/mL (≈ 15.4 µM). Besides, in data set [4], the “Elastase release (% of DMSO control)” value is 95.1%.
In the same order, the values of `C=C1CCCC(C)(C)[C@@H]1C[C@@H](OC(=O)c1ccccc1)/C(C)=C/CC[C@@H]1[C@@]2(C)CCCC(C)(C)[C@@H]2CC[C@@]1(C)O` are > 10 µg/mL, > 10 µg/mL, > 10 µg/mL, > 10 µg/mL and 85.6%.
Take `C=C1CCCC(C)(C)[C@@H]1CC/C(C)=C/CC[C@@H]1[C@@]2(C)CCCC(C)(C)[C@@H]2CC[C@@]1(C)O` [AMBREIN]: the CC50 in data set [1], in data set [2], in data set [3] and in data set [5] was > 10 µg/mL each time. Further, in data set [4] (Homo sapiens, Neutrophil), the IC50 – broadly, the concentration needed to halve the response being measured – is 4.6 µg/mL (≈ 10.7 µM).
Turning to `COc1cccc2c1C(=O)c1c(O)c3c(c(O)c1C2=O)C[C@@](O)(C(=O)CO)C[C@@H]3O[C@H]1C[C@H](N)[C@H](O)[C@H](C)O1` [DOXORUBICIN], the CC50 is 0.12 µg/mL (≈ 0.221 µM) in data set [1], 0.12 µg/mL (≈ 0.221 µM) in data set [2], 0.21 µg/mL (≈ 0.386 µM) in data set [3] and 0.11 µg/mL (≈ 0.202 µM) in data set [5].
Take `O=c1c(-c2ccc(O)cc2)coc2cc(O)cc(O)c12` [GENISTEIN]: the “Elastase release (% of DMSO control)” value in data set [4] came to 51.6%.
